pEC50: −log10 of the molar value.
Columns and labels:
[1] = Cytotoxicity against human RMS13 cells assessed as cell growth inhibition after 24 hrs by cell titer-glo assay; assay type: toxicity, cell-based
How it was run: (§1)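 Growth of MCF7 breast cancer cells and RMS13 rhabdomyosarcoma cells measured in the presence of compound. Values are the means ± SD of 2 independent experiments, each run in triplicate.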

Homo sapiens [2] = species on record: Homo sapiens; assay: Inhibition of human Hsp70 expressed in Escherichia coli BL21(DE3) assessed as suppression of ATPase activity at 100 uM after 60 mins by TLC based steady state ATPase assay relative to control
How it was run: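 Hsp70 ATPase activity measured without cochaperone. Activity was normalized to reactions with no compound but an equal amount of DMSO. Values are the means of three independent experiments.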

Homo sapiens [3] = assay: Inhibition of human Hsp70 expressed in Escherichia coli BL21(DE3) assessed as suppression of Hdj2-activated ATPase activity at 100 uM dosed 15 mins after Hsp70 and Hdj2 pre-incubation and measured after 60 mins by TLC based steady state ATPase assay relative to control
How it was run: (§2)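 Hsp70 ATPase activity measured with Hdj2 (Hsp40) at a 1:0.5 Hsp70:Hsp40 molar ratio. Activity was normalized to DMSO-matched reactions lacking compound. Values are the means of three independent experiments.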

[4] = target: Large T antigen (Simian virus 40) (UniProt P03070); assay: Inhibition of ATPase activity of SV40 T antigen expressed in baculovirus at 10 uM by antibody affinity chromatography relative to control; details: Betapolyomavirus macacae
How it was run: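 Purified T antigen ATPase activity measured with test agent at a final concentration of 10 μM. Activity was normalized to reactions with no compound but an equal amount of DMSO. Values are the means of three independent experiments.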

BK polyomavirus = assay: Antiviral activity against BK polyomavirus Gardner infected in human HFF cells assessed as reduction in DNA copy number after 7 days by PCR analysis; assay type: functional, cell-based; details: Betapolyomavirus hominis, 168 h
How it was run: (§3)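 BK virus replication and viability measured in human foreskin fibroblasts. EC50 is the concentration giving 50% activity. CC50 is the concentration killing 50% of viable cells. Values come from two independent experiments.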

[5] = Cytotoxicity against BK polyomavirus Gardner infected-human HFF cells assessed as reduction in cell viability after 7 days by cell titer-glo assay; assay type: toxicity, cell-based; details: for CC50 at 168 h: HFF cells infected with BK polyomavirus Gardner; for CC50: hff, 168 h; how it was run: as §3
[6] = Cytotoxicity against JC polyomavirus MAD-4 infected grivet COS7 cells assessed as reduction in cell viability after 7 days by cell titer-glo assay; assay type: toxicity, cell-based; details: chlorocebus aethiops, cos-7, 168 h
How it was run: (§4)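 JC virus replication and viability measured in COS7 green monkey kidney cells. EC50 is the concentration giving 50% activity. CC50 is the concentration killing 50% of viable cells. Values come from two independent experiments.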

[7] = Specificity index, ratio of CC50 for grivet COS7 cells to EC50 for JC polyomavirus MAD-4 infected in grivet COS7 cells; parameters: species or system COS-7
JC polyomavirus = assay: Antiviral activity against JC polyomavirus MAD-4 infected in grivet COS7 cells assessed as reduction in DNA copy number after 7 days by PCR analysis; assay type: functional, cell-based; details: MAD-4, COS-7, 168 h; how it was run: as §4
[8] = Cytotoxicity against human MCF7 cells assessed as cell growth inhibition after 48 hrs by cell titer-glo assay; assay type: toxicity, cell-based; how it was run: as §1
Homo sapiens [9] = assay: Activation of human Hsp70 expressed in Escherichia coli BL21(DE3) assessed as stimulation of Hdj2-activated ATPase activity at 100 uM dosed 15 mins after Hsp70 and Hdj2 pre-incubation and measured after 60 mins by TLC based steady state ATPase assay relative to control; how it was run: as §2
[10] = Partition coefficient, logP of the compound; assay type: physicochemical; details: octanol/water
[11] = Distribution coefficient, logD of the compound; assay type: physicochemical; details: octanol/water

Large T antigen (Simian virus 40), sequence (P03070 whole entry): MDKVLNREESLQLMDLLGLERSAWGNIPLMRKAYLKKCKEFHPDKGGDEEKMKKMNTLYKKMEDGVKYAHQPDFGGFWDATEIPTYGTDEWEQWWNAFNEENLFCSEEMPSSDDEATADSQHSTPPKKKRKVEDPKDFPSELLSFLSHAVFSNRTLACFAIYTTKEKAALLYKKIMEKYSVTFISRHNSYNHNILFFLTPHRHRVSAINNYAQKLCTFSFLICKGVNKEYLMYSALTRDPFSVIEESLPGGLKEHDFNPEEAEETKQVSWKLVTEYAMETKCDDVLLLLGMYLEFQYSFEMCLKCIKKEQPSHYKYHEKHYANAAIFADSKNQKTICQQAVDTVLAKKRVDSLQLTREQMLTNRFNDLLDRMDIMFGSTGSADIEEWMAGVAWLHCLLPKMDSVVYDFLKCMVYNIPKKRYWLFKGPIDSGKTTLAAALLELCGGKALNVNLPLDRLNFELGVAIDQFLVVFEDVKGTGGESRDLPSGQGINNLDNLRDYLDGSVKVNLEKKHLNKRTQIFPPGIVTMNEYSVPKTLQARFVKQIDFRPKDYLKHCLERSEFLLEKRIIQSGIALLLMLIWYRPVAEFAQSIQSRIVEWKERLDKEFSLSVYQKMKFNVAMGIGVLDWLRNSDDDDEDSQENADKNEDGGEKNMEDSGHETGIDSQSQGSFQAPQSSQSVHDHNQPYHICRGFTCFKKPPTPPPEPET

| SMILES | GI50 at 24 h [1] [µM] | fold change (FC) (Homo sapiens [2]) | fold change (FC) (Homo sapiens [3]) | fold change (FC) [4] | GI50 at 48 h [8] [µM] | other results |
| --- | --- | --- | --- | --- | --- | --- |
| CC1=C(C(=O)OCc2ccccc2)C(c2ccc(-c3ccccc3C)cc2)N(Cc2ccc(-c3nnn[nH]3)cc2)C(=S)N1 (stereo not given) | 62 | 1.3 | 4.8 | 7.5 |  |  |
| Nc1ccn(C[C@@H](CO)OCP(=O)(O)O)c(=O)n1.O.O [CIDOFOVIR] |  |  |  |  |  | pEC50 (BK polyomavirus): 5.96; CC50 at 168 h [5]: > 100 µM; CC50 [6]: 49 µM; Ratio CC50/EC50 [7]: 24; pEC50 (JC polyomavirus): 5.70 |
| CC1=C(C(=O)OCc2ccccc2)C(c2ccc(-c3ccccc3)cc2)NC(=S)N1Cc1ccc(-c2nnn[nH]2)cc1 (stereo not given) | 87 | 1.4 | 4.5 | 5.5 | 140 |  |
| CC1=C(C(=O)OCc2ccccc2)C(c2ccc(-c3ccccc3)cc2)NC(=O)N1Cc1ccc(-c2nnn[nH]2)cc1 (stereo not given) | 96 |  | 5 | 2 | 160 |  |
| CC1=C(C(=O)OCc2ccccc2)C(c2ccc(-c3ccccc3C)cc2)NC(=O)N1Cc1ccc(-c2nnn[nH]2)cc1 (stereo not given) | 73 |  |  |  | 140 | pEC50 (BK polyomavirus): 5.77; CC50 [5]: 20 µM; CC50 [6]: 21 µM; pEC50 (JC polyomavirus): 5.38 |
| CC1=C(C(=O)OCc2ccccc2)C(c2ccc(-c3ccccc3)cc2)NC(=O)N1CCCCCC(=O)O (stereo not given) | 120 |  |  | 1.5 |  | fold change (FC) (Homo sapiens [9]): 1.5 |
| CC1=C(C(=O)OCc2ccccc2)C(c2ccc(-c3ccccc3)cc2)NC(=S)N1CCCCCc1nnn[nH]1 (stereo not given) | 110 |  | 1.7 | 2.1 |  |  |
| CC1=C(C(=O)OCc2ccccc2)C(c2ccc(-c3ccccc3)cc2)NC(=S)N1CCCCCC(=O)O (stereo not given) | 100 |  |  | 1.5 |  |  |
| CC1=C(C(=O)OCc2ccccc2)C(c2ccc(-c3ccccc3)cc2)N(Cc2ccc(-c3nnn[nH]3)cc2)C(=S)N1 (stereo not given) | 72 | 1.7 | 5.3 | 4.5 | 110 | logP [10]: 6.4; pEC50 (BK polyomavirus): 5.74; CC50 [5]: 17 µM; CC50 [6]: 18 µM; Ratio CC50/EC50 [7]: 23; pEC50 (JC polyomavirus): 6.12; logD [11]: 4.8 |
| CC1=C(C(=O)OCc2ccccc2)C(c2ccc(-c3ccccc3C)cc2)NC(=S)N1Cc1ccc(-c2nnn[nH]2)cc1 (stereo not given) | 68 |  | 3.7 | 7.7 | 160 |  |
| CC1=C(C(=O)OCc2ccccc2)C(c2ccc(-c3ccccc3C)cc2)NC(=S)N1CCCCCc1nnn[nH]1 (stereo not given) | 100 |  | 2.5 | 4.7 |  |  |
| CCCCCCN(C(=O)CCCCCN1C(=O)NC(c2ccc(-c3ccccc3)cc2)C(C(=O)OCc2ccccc2)=C1C)C(C(=O)NCCCC)c1ccc(OCC(=O)OC)c(C(=O)OC)c1 (stereo not given) | 13 |  |  |  | 6 |  |
| CC1=C(C(=O)OCc2ccccc2)C(c2ccc(-c3ccccc3C)cc2)NC(=O)N1CCCCCc1nnn[nH]1 (stereo not given) | 100 | 1.4 | 3 | 2.1 | 72 |  |
| CC1=C(C(=O)OCc2ccccc2)C(c2ccc(-c3ccccc3)cc2)N(CCCCCC(=O)O)C(=S)N1 (stereo not given) | 110 |  |  | 1.6 |  |  |
| CC1=C(C(=O)OCc2ccccc2)C(c2ccc(-c3ccccc3)cc2)NC(=O)N1CCCCCc1nnn[nH]1 (stereo not given) |  | 1.2 | 1.3 | 1.4 |  | pEC50 (BK polyomavirus): 5.41; CC50 at 168 h [5]: > 67 µM; CC50 [6]: 24 µM; pEC50 (JC polyomavirus): 5.46 |
| CC1=C(C(=O)OCc2ccccc2)C(c2ccc(-c3ccccc3)cc2)N(Cc2ccc(-c3nnn[nH]3)cc2)C(=O)N1 (stereo not given) |  | 1.2 | 5 | 2.3 |  |  |
